In the M2OR odorant receptor database:

Legend:
Details in all cases: stereoisomer not certain
UniProt Q8VGE3 = molecular target: UniProt Q8VGE3
Method in brief: (§1)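 Values were gathered from published papers (main text and supplementary material), with extra details requested from the original authors when needed, and checked for typos and inconsistencies. Each receptor–molecule pair is called responsive (active) if the original authors judged the measured signal statistically different from baseline, and non-responsive (inactive) otherwise. Assay methods varied by source, often transient mammalian cell-line luciferase assays. Recorded details include cell line, G-protein, co-transfected protein and tags.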

UniProt Q8VGK6 = molecular target: UniProt Q8VGK6
Sequence of UniProt Q8VGK6 (Q8VGK6 as listed by the source): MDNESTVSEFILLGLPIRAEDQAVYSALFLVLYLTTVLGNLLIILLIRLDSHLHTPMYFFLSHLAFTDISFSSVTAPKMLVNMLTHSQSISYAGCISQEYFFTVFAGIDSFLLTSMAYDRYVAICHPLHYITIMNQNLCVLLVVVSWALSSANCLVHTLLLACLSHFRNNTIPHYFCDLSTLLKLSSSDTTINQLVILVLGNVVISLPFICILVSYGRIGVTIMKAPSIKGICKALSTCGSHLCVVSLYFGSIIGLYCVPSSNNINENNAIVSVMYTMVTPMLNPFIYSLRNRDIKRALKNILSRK
Method in brief: as §1

UniProt Q8VGC6 = molecular target: T1, UniProt Q8VGC6
T1 sequence (whole entry): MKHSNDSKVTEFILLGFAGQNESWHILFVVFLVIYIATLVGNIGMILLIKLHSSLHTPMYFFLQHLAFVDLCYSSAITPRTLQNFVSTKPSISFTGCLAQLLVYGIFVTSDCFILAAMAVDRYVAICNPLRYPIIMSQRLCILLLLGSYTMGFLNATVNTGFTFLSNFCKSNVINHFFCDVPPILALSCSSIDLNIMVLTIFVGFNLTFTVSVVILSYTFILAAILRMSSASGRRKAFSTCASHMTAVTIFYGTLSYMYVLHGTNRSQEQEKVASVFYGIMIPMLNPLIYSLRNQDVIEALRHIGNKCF
Method in brief: as §1

UniProt Q8VGD7 = molecular target: T2, UniProt Q8VGD7
T2 sequence (whole entry): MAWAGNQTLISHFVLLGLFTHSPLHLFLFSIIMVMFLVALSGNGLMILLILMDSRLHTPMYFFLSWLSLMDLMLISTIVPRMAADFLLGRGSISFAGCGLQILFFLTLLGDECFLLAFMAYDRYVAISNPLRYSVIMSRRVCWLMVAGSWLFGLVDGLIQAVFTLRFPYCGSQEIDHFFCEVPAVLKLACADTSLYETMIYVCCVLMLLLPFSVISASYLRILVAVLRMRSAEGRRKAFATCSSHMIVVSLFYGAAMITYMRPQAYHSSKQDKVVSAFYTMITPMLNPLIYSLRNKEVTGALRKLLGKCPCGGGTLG
Method in brief: as §1

UniProt Q8VGH1 = molecular target: T3, UniProt Q8VGH1
T3 sequence (whole entry): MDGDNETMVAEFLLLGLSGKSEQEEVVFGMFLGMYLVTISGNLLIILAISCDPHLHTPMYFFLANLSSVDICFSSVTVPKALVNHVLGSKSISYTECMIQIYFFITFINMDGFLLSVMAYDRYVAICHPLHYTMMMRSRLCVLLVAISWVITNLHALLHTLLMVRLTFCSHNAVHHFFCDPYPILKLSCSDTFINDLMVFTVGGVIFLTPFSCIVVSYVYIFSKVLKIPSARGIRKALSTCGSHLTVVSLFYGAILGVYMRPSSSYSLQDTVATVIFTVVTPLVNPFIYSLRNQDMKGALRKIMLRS
Method in brief: as §1

UniProt Q8VGJ1 = molecular target: T4, UniProt Q8VGJ1
T4 sequence (whole entry): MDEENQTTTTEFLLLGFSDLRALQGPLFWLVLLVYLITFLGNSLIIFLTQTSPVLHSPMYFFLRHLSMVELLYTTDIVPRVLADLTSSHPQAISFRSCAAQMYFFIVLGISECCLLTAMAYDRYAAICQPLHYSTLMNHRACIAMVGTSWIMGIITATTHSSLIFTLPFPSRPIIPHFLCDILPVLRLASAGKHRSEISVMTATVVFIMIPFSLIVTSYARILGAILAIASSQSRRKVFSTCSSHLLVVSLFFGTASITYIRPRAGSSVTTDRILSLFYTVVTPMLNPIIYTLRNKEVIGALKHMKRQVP
Method in brief: as §1

UniProt Q8VGJ3 = molecular target: T5, UniProt Q8VGJ3
T5 sequence (whole entry): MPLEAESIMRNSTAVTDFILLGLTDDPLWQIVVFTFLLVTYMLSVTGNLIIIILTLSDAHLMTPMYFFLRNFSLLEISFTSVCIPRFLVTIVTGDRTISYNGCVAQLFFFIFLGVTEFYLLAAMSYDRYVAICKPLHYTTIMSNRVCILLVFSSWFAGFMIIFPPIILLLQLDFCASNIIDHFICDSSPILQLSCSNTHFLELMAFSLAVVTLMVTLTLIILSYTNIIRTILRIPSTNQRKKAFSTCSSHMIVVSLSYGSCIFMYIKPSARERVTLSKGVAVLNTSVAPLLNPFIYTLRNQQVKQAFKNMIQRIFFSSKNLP
Method in brief: as §1

UniProt Q8VGJ5 = molecular target: T6, UniProt Q8VGJ5
T6 sequence (whole entry): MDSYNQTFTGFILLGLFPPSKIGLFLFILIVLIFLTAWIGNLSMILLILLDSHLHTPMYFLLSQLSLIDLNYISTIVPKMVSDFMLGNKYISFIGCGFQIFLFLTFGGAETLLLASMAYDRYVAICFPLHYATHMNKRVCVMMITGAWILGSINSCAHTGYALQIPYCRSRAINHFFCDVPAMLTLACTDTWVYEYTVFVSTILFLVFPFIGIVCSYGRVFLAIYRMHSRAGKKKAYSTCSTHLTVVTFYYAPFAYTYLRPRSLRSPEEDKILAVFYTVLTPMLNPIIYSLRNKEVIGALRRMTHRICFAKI
Method in brief: as §1

UniProt Q8VGL0 = molecular target: T7, UniProt Q8VGL0
T7 sequence (whole entry): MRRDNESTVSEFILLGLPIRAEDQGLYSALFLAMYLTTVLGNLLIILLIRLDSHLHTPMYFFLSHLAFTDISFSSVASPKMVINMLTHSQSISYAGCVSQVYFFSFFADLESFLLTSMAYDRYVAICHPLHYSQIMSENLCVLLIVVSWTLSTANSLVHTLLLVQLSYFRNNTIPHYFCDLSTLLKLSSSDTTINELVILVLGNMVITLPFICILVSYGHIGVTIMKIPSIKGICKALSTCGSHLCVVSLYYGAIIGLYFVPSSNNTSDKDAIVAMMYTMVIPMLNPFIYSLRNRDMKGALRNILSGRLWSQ
Method in brief: as §1

UniProt Q8VGL7 = molecular target: T8, UniProt Q8VGL7
T8 sequence (whole entry): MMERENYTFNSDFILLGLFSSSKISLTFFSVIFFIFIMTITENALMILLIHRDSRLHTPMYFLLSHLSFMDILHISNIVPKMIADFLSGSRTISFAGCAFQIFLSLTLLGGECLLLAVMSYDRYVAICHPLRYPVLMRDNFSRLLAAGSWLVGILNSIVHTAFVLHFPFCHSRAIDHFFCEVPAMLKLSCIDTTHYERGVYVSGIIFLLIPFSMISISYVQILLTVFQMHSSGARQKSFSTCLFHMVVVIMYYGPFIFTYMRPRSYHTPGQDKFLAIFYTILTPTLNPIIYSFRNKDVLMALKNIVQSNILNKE
Method in brief: as §1

Sequence of UniProt Q8VGE3 (Q8VGE3 as listed by the source): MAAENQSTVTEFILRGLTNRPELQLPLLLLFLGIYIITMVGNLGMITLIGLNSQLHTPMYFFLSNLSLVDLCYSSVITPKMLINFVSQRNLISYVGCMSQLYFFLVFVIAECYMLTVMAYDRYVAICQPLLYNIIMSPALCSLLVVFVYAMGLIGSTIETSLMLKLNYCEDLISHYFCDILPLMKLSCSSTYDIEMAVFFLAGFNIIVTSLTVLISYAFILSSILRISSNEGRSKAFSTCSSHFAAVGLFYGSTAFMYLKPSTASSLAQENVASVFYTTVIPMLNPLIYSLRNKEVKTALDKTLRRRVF

SMILES | odorant receptor agonist call (UniProt Q8VGE3) | odorant receptor agonist call (UniProt Q8VGK6) | odorant receptor agonist call (UniProt Q8VGC6) | odorant receptor agonist call (UniProt Q8VGD7) | odorant receptor agonist call (UniProt Q8VGH1) | odorant receptor agonist call (UniProt Q8VGJ1) | odorant receptor agonist call (UniProt Q8VGJ3) | odorant receptor agonist call (UniProt Q8VGJ5) | odorant receptor agonist call (UniProt Q8VGL0) | odorant receptor agonist call (UniProt Q8VGL7)
O=c1ccc2ccccc2o1 | active | active |  |  |  |  |  |  |  | 
O=C1CCOc2ccccc21 | active | active |  |  |  |  |  |  |  | 
CCC(=O)C(=O)CC |  |  | inactive | inactive | inactive | inactive | inactive | inactive | inactive | inactive
C=CCOC(=O)CCCCCC |  |  | inactive | inactive | inactive | inactive | inactive | inactive | inactive | inactive
CCCCCCO |  |  | inactive | inactive | inactive | inactive | inactive | inactive | inactive | inactive
CCCCCCOC(C)=O |  |  | inactive | inactive | inactive | inactive | inactive | inactive | inactive | inactive
CCC(=O)O |  |  | inactive | inactive | inactive | inactive | inactive | inactive | inactive | inactive
CCOC(=O)C(C)CC (configuration not stated) |  |  | inactive |  |  |  | inactive |  | inactive | 
CCCCC=O |  |  | inactive |  |  |  | inactive |  | inactive | 
c1ccccc1 |  |  | inactive | inactive | inactive | inactive | inactive | inactive | inactive | inactive
CCCCCCCC(=O)[O-].[H+] |  |  | inactive | inactive | inactive | inactive |  | inactive | inactive | inactive
C=C(C)C1CC=C(C)CC1 (configuration not stated) |  |  | inactive |  |  |  | inactive |  | inactive | 
CC(=O)OCC=C(C)C |  |  | active | inactive | inactive | inactive | inactive | active | inactive | inactive
CC(C)=CCCC(C)CCO (configuration not stated) |  |  | active | inactive | inactive | inactive | inactive | inactive | active | inactive
CCc1ccc(O)cc1 |  |  | inactive |  |  |  | inactive |  | inactive | 
O=C1Cc2ccccc2O1 |  |  | inactive | inactive | inactive | inactive | inactive | inactive | inactive | inactive
CC1CCC(C(C)C)C(=O)C1 (configuration not stated) |  |  | inactive |  |  |  | inactive |  | inactive | 
CCOC(=O)CC(C)C |  |  | inactive |  |  |  | inactive |  | inactive | 
CCCCCCCCC(=O)O |  |  | active | inactive | inactive | inactive | inactive | inactive | inactive | inactive
CCCCC(=O)CC |  |  | active | inactive | inactive | inactive | inactive | active | inactive | inactive

SMILES | odorant receptor agonist call (UniProt Q8VGE3) | odorant receptor agonist call (UniProt Q8VGK6) | odorant receptor agonist call (UniProt Q8VGC6) | odorant receptor agonist call (UniProt Q8VGD7) | odorant receptor agonist call (UniProt Q8VGH1) | odorant receptor agonist call (UniProt Q8VGJ1) | odorant receptor agonist call (UniProt Q8VGJ3) | odorant receptor agonist call (UniProt Q8VGJ5) | odorant receptor agonist call (UniProt Q8VGL0) | odorant receptor agonist call (UniProt Q8VGL7)
CCCCCC(=O)CC |  |  | active | inactive | inactive | inactive | inactive | active | inactive | inactive
CCCCCO |  |  | inactive | inactive | inactive | inactive |  | inactive | inactive | inactive
CCCCCCCCO |  |  | active | inactive | inactive | inactive | inactive | inactive | inactive | inactive
CC12CCC(CC1=O)C2(C)C (configuration not stated) |  |  | inactive | active | inactive | inactive | inactive | inactive | active | inactive
CCCCCCC(=O)[O-].[H+] |  |  | inactive | inactive | inactive | inactive |  | inactive | inactive | inactive
CCCCCOC(=O)CCC |  |  | inactive |  |  |  | inactive |  | inactive | 
CC(CC=O)CCCC(C)(C)O (configuration not stated) |  |  | inactive |  |  |  | inactive |  | inactive | 
COc1cc(C(=O)O)ccc1O |  |  | inactive | inactive | inactive | inactive | inactive | inactive | inactive | inactive
CCCCCCCCCS |  |  | active | inactive | inactive | inactive | inactive | inactive | inactive | inactive
CCCCOC(=O)C(C)OC(=O)CCC (configuration not stated) |  |  | inactive | inactive | inactive | inactive |  | inactive | inactive | inactive
CCOC(=O)C(C)C |  |  | inactive | inactive | inactive | inactive | inactive | active | inactive | active
C=CC(=O)CCCCC |  |  | inactive |  |  |  | inactive |  | inactive | 
CCCCCCCCCCO |  |  | active | inactive | inactive | inactive | inactive | inactive | inactive | inactive
CCC(C(=O)O)c1ccccc1 (configuration not stated) |  |  | inactive | inactive | inactive | inactive |  | inactive | inactive | inactive
COC(OC)c1ccccc1 |  |  | inactive |  |  |  | inactive |  | inactive | 
CCCCCCC(C)=O |  |  | active | inactive | inactive | inactive | inactive | active | inactive | inactive
CCCCCCCCCC(=O)[O-].[H+] |  |  | active | inactive | inactive | inactive | inactive | inactive | inactive | inactive
CC(=O)OCCc1ccccc1 |  |  | inactive |  |  |  | inactive |  | inactive | 
CCCC(C)=O |  |  | inactive | inactive | inactive | inactive |  | inactive | inactive | inactive
O=C(c1ccccc1)c1ccccc1 |  |  | inactive | inactive | inactive | active | inactive | inactive | inactive | inactive
